# From PubChem
# Only a selection was taken, and hits are over-represented in it overall.
# PKD1 inh = inhibitors of human PKD1 kinase, biochemical, fluorescence polarization; Serine/threonine-protein kinase D1 (Homo sapiens), Q15139; PKD1 kinase fluorescence polarization assay; inhibition, % (concentration not given with the values); hit rate 0.056% among 200,000; AID 797, 2007
# GSH bead fluor = compound fluorescence on glutathione beads, profiling panel, artefact control, biophysical, 488/530 nm, flow cytometry; GSH beads flow cytometry, compound fluorescence 488/530 nm; stronger effect = higher value; fluorescence (KMESF) at 10 µM; hit rate 0.25% among 190,000; AID 1776, 2009; in the data active = fluorescence above about 89;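 note: glutathione beads carrying GST-tagged Bcl family fusion proteins plus one bare bead set; values are compound well signal with DMSO vehicle wells as background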
# ABCG2 inh = ABCG2 efflux pump inhibitors, primary screen, multiplex with ABCB1, IgMXP3 cells, flow cytometry; JC-1 efflux; AID 1325, 2008; inhibition, % at 6.6 µM; hit rate 0.1% among 190,000;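 active = inhibition above 80%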;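 note: 0% = DMSO and 100% = nicardipine control wells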
# Target sequence (Q9UNQ0 whole entry, looked up): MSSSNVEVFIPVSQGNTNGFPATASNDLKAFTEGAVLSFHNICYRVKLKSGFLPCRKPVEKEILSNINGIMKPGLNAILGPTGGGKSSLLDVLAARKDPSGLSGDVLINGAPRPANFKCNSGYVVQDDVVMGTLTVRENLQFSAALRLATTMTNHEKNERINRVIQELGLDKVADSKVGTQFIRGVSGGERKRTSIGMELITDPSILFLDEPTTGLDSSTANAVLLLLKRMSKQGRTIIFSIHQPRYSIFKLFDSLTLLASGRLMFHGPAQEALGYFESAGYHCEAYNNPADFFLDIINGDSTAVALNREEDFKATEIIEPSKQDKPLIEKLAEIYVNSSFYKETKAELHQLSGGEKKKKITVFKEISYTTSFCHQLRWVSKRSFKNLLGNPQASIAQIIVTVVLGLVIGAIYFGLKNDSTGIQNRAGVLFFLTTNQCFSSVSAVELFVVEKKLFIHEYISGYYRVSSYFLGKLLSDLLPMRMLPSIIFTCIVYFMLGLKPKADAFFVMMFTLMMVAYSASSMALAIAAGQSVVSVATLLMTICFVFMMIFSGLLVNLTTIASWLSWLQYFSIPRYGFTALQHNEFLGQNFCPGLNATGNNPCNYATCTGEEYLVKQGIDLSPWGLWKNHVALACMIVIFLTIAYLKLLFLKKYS
#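 Times: 10 min at 25 °C | Test system: Two drug-resistant human cell lines, ABCG2 and ABCB1 | Quantity: 3 million cells/mL final, two lines in 1:1 ratio | Signal: Flow cytometry, 530 nm JC-1 signal | Dosing: Compound at 6.6 µM | Controls: Nicardipine and DMSO wells | Reagent: JC-1 as fluorescent efflux pump substrate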
# Avidin fluor = green autofluorescence of compounds with avidin beads – biophysical, 488/530 nm, flow cytometry, artefact control, profiling panel. compound fluorescence 488/530 nm; stronger effect = higher value. AID 1775, 2009. hit rate 0.38% among 220,000. fluorescence (KMESF) at 10 µM; in the data active = fluorescence above about 47
# ABCB1 inh = ABCB1 efflux pump inhibitors, primary screen, cell-based, multiplex, flow cytometry, ABCG2 counter-screen. inhibition, % at 6.6 µM. ATP-dependent translocase ABCB1 (Homo sapiens), P08183. CCRF-Adr cells, JC-1 efflux. AID 1326, 2008. hit rate 0.067% among 190,000; in the data active = inhibition above about 40%;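 note: 0% = vehicle and 100% = reference inhibitor; higher value means more JC-1 retained so stronger ABCB1 efflux block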
# Lmaj promast = Leishmania major promastigote growth inhibition, primary screen; Leishmania major promastigotes, resazurin fluorescence viability; inhibition, % at 10 µM; hit rate 9% among 200,000;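 note: promastigotes grown with compound for 44 hours at 28 °C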
# * = called active by the depositor; · = no result given. Cut-off read from the data, not from the text of the source, unless noted: active = inhibition above about 50%; inactive = the rest.
SMILES,PKD1 inh,GSH bead fluor,ABCG2 inh,Avidin fluor,ABCB1 inh,Lmaj promast
COc1ccc(C=O)cc1COc1ccccc1F,4,3,11,8,-1,61*
CC(=O)c1cccc(CN2CCCC(CCC(=O)NCc3ccccc3F)C2)c1 (centres undefined),-11,10,3,3,2,92*
Cc1cc(Nc2ccc3c(c2)OCCO3)c2cccc(C)c2n1,1,11,3,4,0,85*
CCc1cc(/C(Cc2ccccn2)=N\Nc2ccccc2)c(O)cc1O,4,20,1,10,0,59*
Cc1ccc(S(=O)(=O)NCC(c2cccnc2)N2CCOCC2)cc1 (centres undefined),-6,13,1,6,1,6
Cc1cc(C2(c3ccc(O)c(C)c3)C(=O)Nc3ccccc32)ccc1O,6,27,9,8,0,93*
CCOCCCNC(=O)c1c[nH]c2ccc(OCC)cc2c1=O,·,·,·,6,·,·
CCCCNCC#CCOc1cc(C)ccc1C(C)C,-10,15,14,9,1,95*
Oc1ccc(Cl)cc1/C=C/c1ccc2cccc(O)c2n1,0,11,2,19,0,89*
Cc1cccc(NC(=O)C2C3CCC4C(CCC32)C4(Cl)Cl)c1 (centres undefined),-15,6,0,1,0,-6
O=C1C=CC(O)(c2cc(=O)c3c(O)cc(O)cc3o2)C=C1,-2,16,3,10,0,70*
CCOc1ccc(Cc2n[nH]c(=S)n2Cc2ccccc2)cc1,4,16,-2,7,-1,10
COc1ccccc1N1CCN(C(c2cccs2)C(C)NC(=O)c2cccnc2)CC1 (centres undefined),-2,11,3,25,1,-2
CCN1CCN(C(=O)CN(C)S(=O)(=O)c2ccc(OC)c(C)c2)CC1,-2,19,6,7,2,98*
COc1nnc(-c2ccc(N3CCCCC3)c(N)c2)c2ccccc12,-10,·,·,·,·,30
Cc1ccc(S(=O)(=O)Oc2cccc(/C=N/Nc3ccc(C(=O)O)cc3)c2)cc1,·,·,·,6,·,·
Cc1sc(-n2c(C)cc(/C=N/n3cnnc3)c2C)c(C#N)c1C,-10,22,2,15,0,77*
COc1ccc(CCN2CN(S(=O)(=O)c3ccc(OC)cc3)c3nc4ccccc4nc32)cc1,-4,5,4,11,2,85*
COc1cc(OC)cc(-c2nc3ccccc3c(=O)n2OC(=O)c2ccc(Br)cc2)c1,12,11,-25,9,-2,50*
COc1ccc(Cn2c(=O)c3c(nc(NCCO)n3C)n(C)c2=O)cc1,-11,12,3,28,0,-10
Fc1ccc(C(c2nnnn2C2CCCC2)N2CCN(Cc3ccncc3)CC2)cc1 (centres undefined),-3,52,7,15,3,43
CC(=O)N(Cc1ccccc1)Cc1cn(CCC#N)nc1-c1cccc([N+](=O)[O-])c1,5,18,13,13,1,17
Cc1ccc(S(=O)(=O)NC(C(=O)Oc2cc3oc(=O)cc(C)c3cc2Cl)C(C)C)cc1 (centres undefined),-6,9,33,4,21,2
CCn1c(=NC(=O)c2ccc(S(=O)(=O)N(C)C)cc2)sc2cccc(OC)c21,-6,15,3,11,1,70*
N#Cc1c(N2CCN(C(=O)c3ccccc3)CC2)nc(-c2ccccc2)c2c1CCCC2,-2,11,8,9,2,75*
SMILES,PKD1 inh,GSH bead fluor,ABCG2 inh,Avidin fluor,ABCB1 inh,Lmaj promast
CCOc1ncccc1C(=O)NCc1ccccc1,-5,5,9,12,1,54*
COc1ccccc1CC(=O)Nc1ccc2nc(C)sc2c1,1,11,6,20,0,61*
Cc1ccccc1-n1nnnc1SCc1ncc(-c2ccccc2)o1,8,6,3,18,1,9
CN(c1ccccc1)S(=O)(=O)c1cccc(C(=O)NNC(=O)c2ccccc2)c1,-6,13,3,12,1,2
CCOC(=O)C1=CN(C)C=C(C(=O)OCC)C1c1ccsc1,-14,15,3,8,1,4
COc1ccc([N+](=O)[O-])cc1N(CC(=O)NCC1CCCO1)S(C)(=O)=O (centres undefined),-7,8,10,18,0,58*
Cc1ccc(S(=O)(=O)N2CCC(=O)N(CCO)CC2)cc1,-4,19,-1,10,0,-5
CCNc1nc(SCCOc2ccc(Cl)cc2Cl)nc(N(C)C)n1,-3,14,3,8,0,56*
O=C(NC1CCCCC1)N1CCC(n2cnc3ccccc32)CC1,10,26,1,14,0,1
CCC(C)(C(=O)NC1CCCCC1)N(Cc1cccs1)C(=O)c1ccc(=O)[nH]c1 (centres undefined),-5,11,-3,8,0,0
c1ccc(NCc2nc3ccccc3n2CCOc2ccccc2)cc1,-11,17,18,4,1,13
CCOc1ccc2c(c1)ncn2Cc1ccccc1,1,19,-1,5,1,13
CCOC(=O)C(CCCCOc1ccc([N+](=O)[O-])cc1)C(=O)OCC,6,17,19,13,-1,2
Cc1cc(=O)oc2cc(OCC(=O)Nc3cccc(S(=O)(=O)N(C)C)c3)ccc12,-4,6,8,16,1,60*
CCN(CC)c1ccc(C(=O)O)cc1,1,14,-6,23,0,-4
CCOC(=O)c1cc(-c2ccccc2)nn1CCC#N,-5,13,4,12,1,-13
Nc1nc(-c2ccc(Cl)cc2)c(S(=O)(=O)c2ccccc2)s1,5,18,3,10,1,6
O=C(Nc1ccccc1)ON=C1CCCC1,2,16,3,8,0,5
COc1ccc2nc3oc(C(=O)NC4CCN(Cc5ccccc5)CC4)cc3cc2c1,6,20,36,28,5,100*
COc1ccccc1NC(=O)/C(C#N)=C/c1c(C)nn(-c2ccc(F)cc2)c1Cl,-6,11,6,11,0,1
